These results are taken from PubChem BioAssay.

The source made the active and inactive calls.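 The calls were made as follows, unless noted: active = viability at or below 10% of carrier control in both of two separate runs; inconclusive = viability at or below 10% in only one of the two runs; inactive = the rest.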

The nature of assay [1]: Her2 expression decrease, cell viability multiplex – SKBR3 breast tumor cells, AlphaScreen, ATP viability, primary screen (AID 461;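 active = Her2 level under about 52% in both replicate screens, with viability over 70% of control, limit read from the data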;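 as to Her2 level: lower value means less Her2 protein in the cells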;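 as to viability: percent of carrier control wells set as 100% viability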). The following applies: SKBR3 Her2 protein level, 18-24 h, measured here: SKBR3 viability, ATP luminescence, at 10 µM. (In general: Bead proximity is the source of the signal in Alpha formats.)
In assay [2] the target is Receptor tyrosine-protein kinase erbB-2 (Homo sapiens) (UniProt P04626). The description is as above. The following applies: 18-24 h, at 10 µM, stronger effect = lower value.
Receptor tyrosine-protein kinase erbB-2 (Homo sapiens), sequence (P04626 whole entry, looked up): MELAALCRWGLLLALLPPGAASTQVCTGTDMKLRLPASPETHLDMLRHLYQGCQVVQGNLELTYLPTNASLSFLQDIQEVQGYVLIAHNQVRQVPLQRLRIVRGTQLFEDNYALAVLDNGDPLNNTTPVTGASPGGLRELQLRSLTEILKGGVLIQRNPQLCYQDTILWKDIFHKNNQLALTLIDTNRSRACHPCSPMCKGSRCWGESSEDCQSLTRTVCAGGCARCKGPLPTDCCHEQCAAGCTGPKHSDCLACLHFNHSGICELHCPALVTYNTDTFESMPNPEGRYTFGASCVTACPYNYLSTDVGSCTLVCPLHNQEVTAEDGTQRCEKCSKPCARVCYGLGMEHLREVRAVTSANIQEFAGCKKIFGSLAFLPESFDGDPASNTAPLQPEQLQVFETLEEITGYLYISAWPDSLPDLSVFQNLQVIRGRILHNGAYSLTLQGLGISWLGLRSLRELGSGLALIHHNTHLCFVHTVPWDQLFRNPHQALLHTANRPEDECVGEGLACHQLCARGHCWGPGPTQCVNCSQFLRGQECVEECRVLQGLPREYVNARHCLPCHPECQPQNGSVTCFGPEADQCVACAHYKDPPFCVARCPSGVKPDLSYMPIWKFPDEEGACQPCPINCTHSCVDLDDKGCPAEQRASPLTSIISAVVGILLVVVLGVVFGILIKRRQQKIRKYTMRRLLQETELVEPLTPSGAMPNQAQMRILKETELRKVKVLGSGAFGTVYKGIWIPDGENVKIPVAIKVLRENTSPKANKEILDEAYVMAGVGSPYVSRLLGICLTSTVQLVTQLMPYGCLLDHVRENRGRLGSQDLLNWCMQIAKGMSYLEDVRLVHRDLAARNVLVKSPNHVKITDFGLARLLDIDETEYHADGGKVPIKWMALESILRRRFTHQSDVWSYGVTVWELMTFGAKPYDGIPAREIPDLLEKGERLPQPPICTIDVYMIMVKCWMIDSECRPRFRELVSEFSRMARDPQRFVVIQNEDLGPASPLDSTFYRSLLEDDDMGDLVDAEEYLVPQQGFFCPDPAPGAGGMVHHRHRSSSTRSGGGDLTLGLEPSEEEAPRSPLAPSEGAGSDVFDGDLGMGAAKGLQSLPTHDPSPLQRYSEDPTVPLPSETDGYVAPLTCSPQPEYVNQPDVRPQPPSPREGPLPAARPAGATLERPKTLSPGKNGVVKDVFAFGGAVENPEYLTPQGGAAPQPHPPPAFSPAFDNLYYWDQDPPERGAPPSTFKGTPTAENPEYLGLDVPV
Assay [3] in a line: reduced viability of SK-BR-3 breast cancer cells – cell-based, 24 h, human, pilot screen (AID 572).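 Also: compound exposure lasted between 18 and 24 h rather than exactly 24 h; 100% = carrier-treated control wells.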 The following applies: SK-BR-3 viability, CellTiter-Glo luminescence, at 10 µM, stronger effect = lower value. For orientation: In ATP-based viability assays light output follows the ATP content of the culture.
Assay [4] can be described thus: HUVEC growth inhibition – cell-based, human, primary screen (AID 575;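 active = viability at or below 30% in both replicate assays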;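 also: 100% = median of untreated cell wells with 0.1% DMSO on each plate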). The settings on record: HUVEC proliferation, CellTiter-Glo luminescence, 72 h; at 10 µM; stronger effect = lower value. The method, boiled down:
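Assay system: Primary human umbilical vein endothelial cells | Quantity: 1250 cells per well | Medium: Supplemented EBM, 2% fetal bovine serum | Detection: CellTiter-Glo luminescence measuring cellular ATP | Read-out: % viability vs DMSO wells | Plate: Collagen-coated 384-well format | Times: 72 h exposure, 37 °C, 5% CO2, 30 min RT equilibration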

Assay [5] in a line: H69AR cell proliferation blockers – human, duplicate replicates, primary screen (AID 580;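 active = viability at or under a set limit in both replicates, limit being median viability minus 3 SD, cut at about 48% in these data, passing the limit was not always enough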;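 also: 100% = mean luminescence of untreated wells and 0% = no signal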). The settings on record: H69AR lung tumor cells viability, ATP luminescence, 72 h; at 10 µM; stronger effect = lower value.
A short description of assay [6]: MRP1 drug-resistance reversers in H69AR cells – cell-based, doxorubicin co-treatment, pilot screen (AID 601;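 active = viability loss from added drug above about 55%, and viability with drug at most 40%, in both replicates, limit read from the data, passing the limit was not always enough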). The settings on record: CellTiter-Glo, 72 h, at 10 µM; for differential viability (reversal): stronger effect = higher value.
The nature of assay [7]: yeast transport mutant growth inhibition pilot in 384-well plates, post-Golgi transport modulator project (AID 636; in the data active = inhibition above about 31%). The following applies: absorbance 615 nm, about 18 h, stronger effect = higher value.
A short description of assay [8]: growth suppression of yeast trafficking mutant, preliminary HTS, modulators of trafficking downstream of Golgi apparatus project, 1536-format plate, OD 615 nm (AID 637; in the data active = inhibition above about 30%). The following applies: yeast transport mutant growth, absorbance 615 nm, 18 h; stronger effect = higher value.
The mark [9] stands for this setting: H69AR cells + 2 uM doxorubicin, measured here: viability with 2 uM doxorubicin, stronger effect = lower value.
Setting [10] is: H69AR cells, compound alone cytotoxicity.

Usually viability stands for a read-out of living cells in per cent, often relative to untreated cells. What is called inhibition is the relative decrease from the control value, in per cent. For `Cc1cc(NC(=O)NC(=O)c2cccc(OC(F)(F)C(F)F)c2)n[nH]1`, the viability in assay [1] was 99.5%; in assay [3], 99.5% (inactive); in assay [4], 80.4% (inactive); in assay [5], 85.2% (inactive); in assay [6] (setting [9]) it was 98%; in assay [6] (setting [10]), 85.2%. Moreover, the Her2 level in assay [2] is 94% (inactive). In addition, the differential viability (reversal) in assay [6] (H69AR cells + 2 uM doxorubicin) is -12.8% (inactive). Further, the inhibition is -3.73% (inactive) in assay [7] and 20% (inactive) in assay [8].
Regarding `CNS(=O)(=O)c1cccc(C(=O)OCC(=O)c2cc(C)n(-c3ccc4c(c3)OCO4)c2C)c1`, the viability in assay [1] was 85.5%; in assay [3], 85.5% (inactive); in assay [4], 65.6% (inactive); in assay [5] it was 88.4% (inactive); in assay [6] (setting [9]), 85.6%; in assay [6] (setting [10]), 88.4%. The Her2 level in assay [2] is 92% (inactive). Also, the differential viability (reversal) in assay [6] (H69AR cells + 2 uM doxorubicin) was 2.79% (inactive). In addition, the results for the inhibition in assay [7] and in assay [8] were -4.42% (inactive) and 2% (inactive), respectively.
With `Nc1ccc(-n2c(N)c(C(=O)NCc3ccc4c(c3)OCO4)c3nc4ccccc4nc32)cc1`, the viability is 72.5% in assay [1]; 72.5% (inactive) in assay [3]; 64.6% (inactive) in assay [4]; 55.5% (inactive) in assay [5]; 72.9% in assay [6] (setting [9]); 55.5% in assay [6] (setting [10]). Also, the Her2 level in assay [2] was 66.5% (inactive). Besides, the differential viability (reversal) in assay [6] (H69AR cells + 2 uM doxorubicin) was -17.4% (inactive). In addition, the inhibition in assay [7] is -1.73% (inactive); in assay [8] it was 6.61% (inactive).
In the case of `CCOC(=O)c1ccc(NC(=O)NC(C)C2CCCO2)cc1` (stereo not given), the viability in assay [1] was 97.5%; in assay [3], 97.5% (inactive); in assay [4], 108% (inactive); in assay [5], 95.6% (inactive); in assay [6] (setting [9]), 90.4%; in assay [6] (setting [10]) it was 95.6%. Further, the Her2 level in assay [2] is 96.5% (inactive). Besides, the differential viability (reversal) in assay [6] (H69AR cells + 2 uM doxorubicin) is 5.2% (inactive). Further, the inhibition was -1.32% (inactive) in assay [7] and -7.94% (inactive) in assay [8].
Regarding `Cc1c(CCC#N)c(N2CCN(C3CCCCC3)CC2)n2c(nc3ccccc32)c1C#N`, the viability in assay [1] was 88%; in assay [3] it was 88% (inactive); in assay [4], 74.7% (inactive); in assay [5], 32.5% (active); in assay [6] (setting [9]), 22.1%; in assay [6] (setting [10]) it was 32.5%. Moreover, the Her2 level in assay [2] was 83.5% (inactive). In addition, in assay [6] (H69AR cells + 2 uM doxorubicin), the differential viability (reversal) is 10.4% (inactive). Moreover, the inhibition in assay [7] was -5.48% (inactive); in assay [8] it was -0.16% (inactive).
In the case of `CCOc1ncccc1C(=O)OCC(=O)Nc1ncc(C(F)(F)F)cc1Cl`, the viability in assay [1] is 99.5%; in assay [3], 99.5% (inactive); in assay [4] it was 97.2% (inactive); in assay [5], 93.8% (inactive); in assay [6] (setting [9]), 94.3%; in assay [6] (setting [10]), 93.8%. Besides, in assay [2], the Her2 level was 95% (inactive). The differential viability (reversal) in assay [6] (H69AR cells + 2 uM doxorubicin) was -0.51% (inactive). Besides, the inhibition in assay [7] is -1.58% (inactive); in assay [8], 7.9% (inactive).
For `CC(=O)NC(Cc1cc(C)ccc1C)C(=O)N1CCN(C(=O)Nc2ccc(C(C)=O)cc2)CC1` (stereo not given), the viability in assay [1] is 102%; in assay [3], 102% (inactive); in assay [4] it was 109% (inactive); in assay [5], 88.7% (inactive); in assay [6] (setting [9]) it was 94%; in assay [6] (setting [10]), 88.7%. Besides, the Her2 level in assay [2] is 101% (inactive). Besides, the differential viability (reversal) in assay [6] (H69AR cells + 2 uM doxorubicin) was -5.32% (inactive). In addition, the inhibition in assay [7] was -4.62% (inactive); in assay [8] it was -11.3% (inactive).
Consider `Cc1nn(-c2ccccc2)c(C)c1/C=N/O`, for which the viability in assay [1] was 106%; in assay [3] it was 106% (inactive); in assay [4] it was 100% (inactive); in assay [5] it was 96.5% (inactive); in assay [6] (setting [9]), 85.1%; in assay [6] (setting [10]) it was 96.5%. In addition, the Her2 level in assay [2] is 104% (inactive). Further, in assay [6] (H69AR cells + 2 uM doxorubicin), the differential viability (reversal) is 11.4% (inactive). The inhibition in assay [7] was -4.73% (inactive); in assay [8] it was 3.93% (inactive).
Consider `O=C(Nc1nnc(COc2ccc(F)cc2)s1)c1cccs1`, for which the viability in assay [1] is 107%; in assay [3], 107% (inactive); in assay [4] it was 60% (inactive); in assay [5], 106% (inactive); in assay [6] (setting [9]) it was 84.9%; in assay [6] (setting [10]), 106%. In assay [2], the Her2 level is 88.5% (inactive). Also, the differential viability (reversal) in assay [6] (H69AR cells + 2 uM doxorubicin) was 21.3% (inactive). Further, the inhibition in assay [7] is -6.93% (inactive); in assay [8] it was -0.48% (inactive).
As for `CC(C)(C)c1cc(C(=O)O)nn1-c1ccccc1`, the viability in assay [1] is 112%; in assay [3], 112% (inactive); in assay [4], 98.1% (inactive); in assay [5], 92.2% (inactive); in assay [6] (setting [9]) it was 87.1%; in assay [6] (setting [10]) it was 92.2%. The Her2 level in assay [2] is 92% (inactive). Moreover, the differential viability (reversal) in assay [6] (H69AR cells + 2 uM doxorubicin) is 5.08% (inactive). In addition, the inhibition was -4.47% (inactive) in assay [7] and -2.54% (inactive) in assay [8].
As to `CC1(C)COCN1S(=O)(=O)c1ccc(C(=O)Nc2nnc(-c3ccc(Cl)s3)o2)cc1`, the viability is 70.5% in assay [1]; 70.5% (inactive) in assay [3]; 4.41% (active) in assay [4]; 15% (active) in assay [5]; 33.8% in assay [6] (setting [9]); 15% in assay [6] (setting [10]). In addition, the Her2 level in assay [2] is 97% (inactive). Also, the differential viability (reversal) in assay [6] (H69AR cells + 2 uM doxorubicin) is -18.8% (inactive). The inhibition is -5.21% (inactive) in assay [7] and -1.43% (inactive) in assay [8].
Turning to `C=CCNC(=O)c1cc(-c2ccccc2O)on1`, the viability is 97% in assay [1]; 97% (inactive) in assay [3]; 99.1% (inactive) in assay [4]; 86.7% (inactive) in assay [5]; 86.7% in assay [6] (setting [9]); 86.7% in assay [6] (setting [10]). Further, the Her2 level in assay [2] is 82.5% (inactive). In assay [6] (H69AR cells + 2 uM doxorubicin), the differential viability (reversal) is 0.065% (inactive). Moreover, the results for the inhibition in assay [7] and in assay [8] were 2.18% (inactive) and 4.17% (inactive), respectively.
`COCc1cc(C)c2c(N)c(C#N)sc2n1`: the viability is 88% in assay [1]; 88% (inactive) in assay [3]; 91.5% (inactive) in assay [4]; 99.6% (inactive) in assay [5]; 84.3% in assay [6] (setting [9]); 99.6% in assay [6] (setting [10]). Moreover, the Her2 level in assay [2] was 100% (inactive). In addition, the differential viability (reversal) in assay [6] (H69AR cells + 2 uM doxorubicin) is 15.3% (inactive). Further, the values for the inhibition in assay [7] and in assay [8] were -1.32% (inactive) and -2.55% (inactive), respectively.
As for `Cc1ccccc1C(=O)Nc1c(C(=O)N2CCCC2)cnn1-c1ccccc1`, the viability in assay [1] was 112%; in assay [3], 112% (inactive); in assay [4], 106% (inactive); in assay [5], 91.9% (inactive); in assay [6] (setting [9]) it was 82%; in assay [6] (setting [10]), 91.9%. In addition, in assay [2], the Her2 level is 79% (inactive). Moreover, the differential viability (reversal) in assay [6] (H69AR cells + 2 uM doxorubicin) is 9.86% (inactive). The inhibition in assay [7] is -7.7% (inactive); in assay [8] it was -0.63% (inactive).
Consider `COc1ccc(-c2cc(C(F)(F)F)n3ncc(C(=O)NCC4CCCO4)c3n2)cc1` (stereo not given), for which the viability in assay [1] is 84%; in assay [3] it was 84% (inactive); in assay [4], 78.9% (inactive); in assay [5], 41.7% (active); in assay [6] (setting [9]) it was 47.6%; in assay [6] (setting [10]), 41.7%. In assay [2], the Her2 level is 116% (inactive). Further, in assay [6] (H69AR cells + 2 uM doxorubicin), the differential viability (reversal) was -5.95% (inactive). Besides, the results for the inhibition in assay [7] and in assay [8] were -1.54% (inactive) and -3.67% (inactive), respectively.
Regarding `CC(Oc1ccc(Cl)cc1Cl)c1nc(-c2ccc(NC(=O)c3cccnc3)cc2)no1` (stereo not given), the viability in assay [1] is 93.5%; in assay [3] it was 93.5% (inactive); in assay [4], 55% (inactive); in assay [5], 8.04% (active); in assay [6] (setting [9]) it was 18.8%; in assay [6] (setting [10]) it was 8.04%. Also, the Her2 level in assay [2] was 74.5% (inactive). Moreover, the differential viability (reversal) in assay [6] (H69AR cells + 2 uM doxorubicin) was -10.7% (inactive). Besides, the inhibition was 0% (inactive) in assay [7] and 22.2% (inactive) in assay [8].
